High-throughput results deposited in PubChem by Johns Hopkins Ion Channel Center.
This is a sample that favours compounds with a hit; in the whole collection about 2.3% have one here.
TRPC6 inhibitor: inhibitors of mouse TRPC6 channel. Q61143. HEK293-TRPC6, membrane potential dye, ACh-evoked depolarization; active compounds read low. B-score at 10 µM. actives 1.1% (n = 310,000);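 active means B-score under library mean minus 3 SD, initial fluorescence not abnormally high, positive integrated signal ratio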;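 further: B-score derived from integrated fluorescence ratio over the kinetic read; more negative B-score means stronger inhibition of depolarization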
Target sequence (Q61143 whole entry, looked up): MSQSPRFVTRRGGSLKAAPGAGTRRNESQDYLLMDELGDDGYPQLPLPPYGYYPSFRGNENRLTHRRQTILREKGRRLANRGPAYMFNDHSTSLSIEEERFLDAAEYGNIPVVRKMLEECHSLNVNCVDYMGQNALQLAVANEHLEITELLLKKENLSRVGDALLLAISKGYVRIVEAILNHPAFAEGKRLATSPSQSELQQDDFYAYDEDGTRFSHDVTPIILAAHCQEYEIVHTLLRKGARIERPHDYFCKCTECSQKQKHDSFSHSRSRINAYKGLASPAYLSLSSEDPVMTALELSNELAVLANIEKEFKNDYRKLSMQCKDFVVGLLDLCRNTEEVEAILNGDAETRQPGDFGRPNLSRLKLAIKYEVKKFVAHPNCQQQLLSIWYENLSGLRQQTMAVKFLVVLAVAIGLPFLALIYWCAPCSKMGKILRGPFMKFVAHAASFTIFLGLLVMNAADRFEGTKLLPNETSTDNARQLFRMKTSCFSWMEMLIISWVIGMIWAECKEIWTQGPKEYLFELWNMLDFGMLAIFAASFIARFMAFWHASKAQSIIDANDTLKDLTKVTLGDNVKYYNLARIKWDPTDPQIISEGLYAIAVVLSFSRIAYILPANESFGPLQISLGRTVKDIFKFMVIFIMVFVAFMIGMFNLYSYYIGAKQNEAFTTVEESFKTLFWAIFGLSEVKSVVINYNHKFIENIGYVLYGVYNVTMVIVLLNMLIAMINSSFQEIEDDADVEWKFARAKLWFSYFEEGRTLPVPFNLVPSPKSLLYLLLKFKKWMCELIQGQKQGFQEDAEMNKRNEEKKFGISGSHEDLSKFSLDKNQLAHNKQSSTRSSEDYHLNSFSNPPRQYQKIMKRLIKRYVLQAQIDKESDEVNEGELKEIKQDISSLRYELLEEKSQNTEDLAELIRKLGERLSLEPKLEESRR
TRPC4 block: blocks the mouse TRPC4 cation channel; Q9QUQ5; HEK293 TRPC4beta/mu-opioid, DAMGO-evoked Fluo4 calcium flux; active compounds read low; actives 0.39% (n = 300,000); B-score at 10 µM;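 active means B-score over 3 SD under the library average, no early fluorescence shift, positive overall ratio signal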
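test system = HEK293 cells with stable TRPC4beta plus mu-opioid receptor expression | detection = Fluo4 Ca2+ flux fluorescence | read-out = integrated fluorescence ratio relative to baseline, converted to per-well B score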
TRPC6 act: activates the mouse TRPC6 cation channel | Q61143 | HEK293-TRPC6 membrane potential dye fluorescence; active compounds read high | B-score at 10 µM | actives 0.13% (n = 310,000);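 active means B-score of the integrated fluorescence ratio above library mean plus 3 SD, and starting fluorescence ratio within library mean plus 5 SD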;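 further: higher score means more depolarization so channel activation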
TRPC4 potent: allosteric potentiators of mouse TRPC4 channel | Q9QUQ5 | HEK293 TRPC4beta/mu-opioid, DAMGO EC20, Fluo-4 Ca2+ flux; active compounds read high | B-score at 10 µM | actives 0.42% (n = 310,000) | AID 2227;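 active means B-score of calcium response area above 5 SD of library B-scores, with initial fluorescence ratio within 5 SD of library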;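 further: B-score of integrated fluorescence ratio over time as area under calcium response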
TRPC4 agonist: TRPC4 (mouse) channel activation; Q9QUQ5; HEK293 TRPC4beta/mu-opioid, Fluo4 calcium fluorescence; active compounds read high; B-score at 10 µM; actives 0.49% (n = 310,000);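 active means B-score above 5 SD of library B-scores, and initial fluorescence ratio not above library mean plus 5 SD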;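 further: positive B-score marks a calcium rise read as TRPC4 activation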
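Assay system: HEK293 stable line with TRPC4beta plus mu-opioid receptor. Times: dye 45 min RT, read 110 s. Measured by: kinetic Fluo4 calcium fluorescence. Measure: B score of integrated ratio. Controls: assay buffer as low control, maximal DAMGO as high control.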
Starred values were filed as active, the others as inactive; i = inactive; . = not tested or not shown.

SMILES	TRPC6 inhibitor	TRPC4 block	TRPC6 act	TRPC4 potent	TRPC4 agonist
CN(C)CCCCOc1cccc(Br)c1	i	i	i	20*	i
O=C(Nc1cccc(Cl)c1)c1cnn2cccnc12	i	.	i	34*	i
COc1ccc(C(CCNCc2ccc(N(C)C)cc2)c2ccccc2OC)cc1 (configuration not stated)	i	i	i	i	63*
O=C(Nc1cc(C(F)(F)F)ccc1N1CCOCC1)c1ccccc1	i	i	i	i	i
COc1ccc(C(=O)N2CCN(c3c(C)cccc3C)CC2)cc1OC	i	i	i	17*	i
CC(=O)c1ccccc1OCC(O)CN1CCN(CCN2C(=O)c3cccc4cccc(c34)C2=O)CC1 (configuration not stated)	i	i	i	i	i
CCOc1ccccc1N(CC(=O)N1CCOCC1)S(=O)(=O)c1ccc(SC)cc1	i	i	i	i	175*
Cc1cc2c(cc1C)N(Cc1ccc(Cl)cc1)C1=NCCCN12	i	i	i	111*	i
C/C(Cl)=C/Cn1c(SCCN2CCOCC2)nc2c1c(=O)[nH]c(=O)n2C	i	i	i	i	i
CN(CCc1ccccn1)C(=O)CC1C(=O)NCCN1Cc1ccc(-c2ccccc2)cc1 (configuration not stated)	i	i	i	i	160*
CCOc1ccccc1NC=C1C(=O)OC2(CCCCC2)OC1=O	i	i	i	i	i
CCOC(=O)C(=NC1CCS(=O)(=O)C1)NNc1cc(Cl)ccc1Cl (configuration not stated)	i	i	i	i	i
COc1ccccc1-c1cc(C(=O)N2CCN(c3ccccc3OC)CC2)no1	i	-6*	i	i	i
Cc1sc2nc(CN3CCCC3)nc(NCc3ccncc3)c2c1C	i	i	i	i	i
CNCCCOc1ccc2c(c1)CCC2	i	i	i	20*	80*
O=C(NCc1ccccc1)NC(=O)c1ccccc1F	i	i	i	i	i
Nc1ccc(-c2nc3c(ccc4ccccc43)[nH]2)cc1	-9.5*	i	i	i	i
Cc1ccc(C)n1-c1ncc(Br)cn1	i	i	i	21*	i
O=C(O)C1C2C=CC(C2)C1C(=O)N1CCN(C/C=C/c2ccccc2)CC1 (configuration not stated)	i	i	i	i	84*
O=C(C1=C[C@H](c2ccc(C(F)(F)F)cc2)C[C@H](OCCCCO)O1)N1CCOCC1	i	i	i	i	133*
O=C(CSc1nnc(NC(=O)c2ccc3c(c2)OCO3)s1)NCc1ccco1	i	i	i	11*	i
COc1cc(NC(=O)CCNS(=O)(=O)c2ccc3c(c2)CCC(=O)N3)cc(OC)c1	i	i	i	i	i
Fc1ccc(-c2nnc(CN3CCN(c4ncc(C(F)(F)F)cc4Cl)CC3)o2)cc1	i	i	i	i	109*
CC(Sc1nnnn1-c1ccccc1)C(=O)Nc1ccc(N2CCN(C)CC2)cc1 (configuration not stated)	i	i	i	i	47*
Fc1ccc(NC(=S)NCCc2ccccn2)cc1	i	i	i	i	213*
SMILES	TRPC6 inhibitor	TRPC4 block	TRPC6 act	TRPC4 potent	TRPC4 agonist
CC(C)[C@H]1COC(NC2=N[C@@H](C(C)C)CO2)=N1	i	i	i	i	i
c1ccc2c(CC3=NCCN3)cccc2c1	i	i	i	i	i
CCn1cc(/C=C(\NC(=O)c2ccc(OC)c(OC)c2)C(=O)N2CCN(C)CC2)c2ccccc21	i	i	i	i	i
CCOC(=O)CSc1nc2ccccc2c(=O)n1CC1CCCC1	i	-9*	i	i	i
CC(C)Cc1cc(C(=O)Nc2cc(C(F)(F)F)ccc2Cl)no1	i	i	i	10*	i
Cc1ccc(CN2CCN(/N=C/C=C/c3ccccc3[N+](=O)[O-])CC2)cc1	i	i	i	14*	i
CCCOc1ccc(-c2nc(SCc3ccccc3)[nH]c(=O)c2C#N)cc1OC	i	-7*	i	i	i
O=C1OCCN/C1=C\C(=O)c1ccccc1	i	i	i	14*	i
Cc1ccc(S(=O)(=O)Nc2cccc(C(=O)NCC(c3ccco3)N3CCCC3)c2)cc1F (configuration not stated)	i	-6*	i	i	53*
O=C(CSc1nc2ccccc2s1)N/N=C/c1cc([N+](=O)[O-])ccc1O	i	i	i	i	i
Fc1ccc(-c2c[nH]c(=S)n2Cc2ccccc2)cc1	i	i	i	i	i
CCOC(=O)C1Cc2ccccc2CN1 (configuration not stated)	i	i	i	i	i
Nc1nonc1C(=O)NCCN=Cc1ccccc1O	i	i	i	i	71*
COc1cc(/C=C/C(=O)O)cc(S(=O)(=O)Nc2ccc3c(c2)CCC3)c1OC	i	i	i	i	i
CCCCCCN1C=CC(=C2C(=O)c3ccccc3C2=O)C=C1	i	i	i	i	i
COC(=O)C1=C(CCc2ccccc2)NC(=O)NC1c1ccc(Br)cc1 (configuration not stated)	i	i	i	i	i
CN(CC(=O)Nc1ccc(SC(F)F)cc1)C1CCCCC1	i	-6*	i	i	i
COc1cccc(NC(=S)NN2C(C)CCCC2C)c1 (configuration not stated)	i	i	i	11*	i
O=C(NCCCNCCCNC(=O)c1ccc(/C=N/O)nc1)c1ccc(/C=N/O)nc1	i	i	i	i	i
